The results in this text go back to ChEMBL document CHEMBL1124079, “Methotrexate analogues. 31. Meta and ortho isomers of aminopterin, compounds with a double bond in the side chain, and a novel analogue modified at the alpha-carbon: chemical and in vitro biological studies” (J Med Chem, 1988).

In test [1] the test system is L1210 ( R81). The experiment in a line: Inhibition of the growth of the MTX-resistant L1210/R81 cell line. It counts as functional, cell-based. To be noted: Mus musculus.
The target in test [2] is T1, Dihydrofolate reductase (Mus musculus, UniProt P00375).
T1 sequence (P00375 whole entry): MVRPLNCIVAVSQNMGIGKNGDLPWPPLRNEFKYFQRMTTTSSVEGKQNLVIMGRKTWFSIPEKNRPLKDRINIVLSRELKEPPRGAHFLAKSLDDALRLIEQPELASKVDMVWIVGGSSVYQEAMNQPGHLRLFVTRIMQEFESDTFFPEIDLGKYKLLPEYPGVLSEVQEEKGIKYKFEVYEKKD
Put plainly: Inhibitory activity against dihydrofolate reductase(DHFR). The method in brief:
(§1)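 DHFR purified from L1210 murine leukemia cells by affinity chromatography on MTX-Sepharose, then used as the enzyme source for inhibitor titration; IC50 read from the enzyme-activity titration curve.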

For test [3], the system named is L1210. The experiment in a line: Growth inhibitory activity against cultured L1210 cells. Type of test: functional, cell-based. The settings on record: Mus musculus.
In test [4] the test system is L1210. Put plainly: Inhibitory activity against L1210 cells. It counts as functional, cell-based. To be noted: Mus musculus.
For test [5], the system named is L1210 ( R81). The experiment in a line: Inhibitory activity against L1210/R81 cells. It counts as functional, cell-based. To be noted: Mus musculus.
Test [6] has as its system L1210. Put plainly: Inhibitory activity against cultured L1210 cells. To be noted: Mus musculus.
Test [7] concerns L1210. Put plainly: Inhibitory activity against growth of mouse L1210 leukemia cells. Type of test: functional, cell-based.
For test [8], the target named is T2, Dihydrofolate reductase (Mus musculus) (UniProt P00375).
T2 sequence (whole entry): T1 sequence (P00375 whole entry)
Put plainly: Inhibitory activity against dihydrofolate reductase(DHFR) isolated from L1210 murine leukemia cells at 50 uM. Type of test: cell-free.

The target in test [9] is T1, Dihydrofolate reductase. The experiment in a line: Inhibitory activity against dihydrofolate reductase(DHFR) isolated from L1210 murine leukemia cells. It counts as cell-free. The method in brief: as §1

Broadly, the IC50 is the midpoint of a concentration-inhibition curve. As for `CN(Cc1cnc2nc(N)nc(N)c2n1)c1ccc(C(=O)NC(C/C=C/C(=O)O)C(=O)O)cc1` (centres undefined), the figures for the IC50 with L1210 ( R81) [1], against Dihydrofolate reductase [2] and with L1210 [3] were above 300 µM, 32 µM and 0.35 µM, respectively.
As to `CN(Cc1cnc2nc(N)nc(N)c2n1)c1ccc(C(=O)N(CCC(=O)O)CC(=O)O)cc1`, the IC50 with L1210 [4] was determined as 12 µM; on Dihydrofolate reductase [2] it was 0.038 µM; in the test on L1210 ( R81) [5], 180 µM.
For the molecule `Nc1nc(N)c2nc(CNc3ccc(C(=O)NC(C/C=C/C(=O)O)C(=O)O)cc3)cnc2n1` (centres undefined), the figures for the IC50 on Dihydrofolate reductase [2] and with L1210 [3] were 46 µM and 0.031 µM, respectively.
The molecule `CN(Cc1cnc2nc(N)nc(N)c2n1)c1ccc(C(=O)N[C@@H](CCC(=O)O)C(=O)O)cc1` [METHOTREXATE] came in with an IC50 in the test on L1210 [6] of 0.005 µM. In other words, the single-digit nanomolar range.
The term inhibition denotes the relative decrease from the control value, in per cent. Lower therefore signals little suppression. In the test on L1210 [7], `Nc1nc(N)c2nc(CNc3ccccc3C(=O)NC(CCC(=O)O)C(=O)O)cnc2n1` (centres undefined) displayed an IC50 of 64 µM. The inhibition in [8] amounted to 20%.
`Nc1nc(N)c2nc(CNc3ccc(C(=O)N[C@@H](CCC(=O)O)C(=O)O)cc3)cnc2n1` [AMINOPTERIN] yielded an IC50 against Dihydrofolate reductase [9] of 0.002 µM.
Turning to `Nc1nc(N)c2nc(CNc3cccc(C(=O)NC(CCC(=O)O)C(=O)O)c3)cnc2n1` (centres undefined), the IC50 in the test with L1210 [7] is 1.5 µM; against Dihydrofolate reductase [9] it was 200 µM.
